Compound activity deposited in PubChem by several laboratories.
This is a sample that favours compounds with a hit; in the whole collection about 2.1% have one here.
Runt-CBFb FRET: inhibitors of RUNX1 Runt–CBFb binding, primary screen, biochemical, FRET, Cerulean-Runt, Venus-CBFb, uHTS | Runt-related transcription factor 1 (Homo sapiens) + Core-binding factor subunit beta … | Cerulean-Runt/Venus-CBFb FRET ratio 530/480, 1 h | inhibition, % at 20 µM | 220,000 tested, 0.46% active;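 active = inhibition over about 50% at 20 µM in the single-dose screen, limit read from the data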;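 also: 0% = DMSO wells and 100% = excess unlabeled CBFb competitor control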
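Measured by: fluorescence energy transfer, 422 nm excitation, 530/480 nm emission; Assay system: Cerulean-Runt domain; Medium: Tris pH 7.5 buffer with BSA; Measure: loss of energy transfer signal; Controls: 5 µM unlabeled CBFb as full-inhibition high control; Incubation: protein complex preformed 1 h, compound exposure 1 h, room temperature, dark.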
TbHK1 inh: Trypanosoma brucei hexokinase 1 inhibitors, primary screen, biochemical, G6PDH-coupled NADH absorbance, MLSCN library; inhibition, % at 10 µM; AID 1430, 2008; 220,000 tested, 0.11% active; recombinant TbHK1, G6PDH-coupled NADH A340; hexokinase 1 [Trypanosoma brucei];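 active = inhibition of 50% or more in the single-dose primary screen; inactive = inhibition below 50%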
Runt-SMMHC FRET: inhibitors of RUNX1 Runt–CBFb-SMMHC binding, primary screen, biochemical, FRET, Cerulean-Runt, Venus-CBFb-SMMHC, uHTS; AID 1434, 2008; Cerulean-Runt/Venus-CBFb-SMMHC FRET ratio 530/480, 1 h; inhibition, % at 20 µM; 220,000 tested, 0.74% active; Runt-related transcription factor 1 (Homo sapiens) + Core-binding factor subunit beta …;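 active = mean inhibition across duplicate retests at 20 µM reaching about 50%, limit read from the data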;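 also: 0% = DMSO wells and 100% = wells with excess untagged CBFb-SMMHC; inhibitors lower the FRET ratio by blocking Runt binding to CBFb-SMMHC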
RanGTP-Imp inh: inhibitors of RanGTP-importin-beta interaction, primary screen, biochemical, FRET, CFP-Ran, YFP-importin-beta, homogeneous. Ran GTPase (GTP-bound) - importin-beta complex. cell-free CFP-Ran/YFP-importin-beta FRET ratio. inhibition, % (no concentration beside the values). 300,000 tested, 1.1% active;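 active = more than half of the replicate wells show a fall in the fluorescence ratio signal beyond about 16%, limit read from the data, passing the limit was not always enough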;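 also: 0% = DMSO wells and 100% = Ran loaded with GDP instead of GTP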
Hck-Nef inh: inhibitors of Nef-activated human Hck kinase, primary screen, biochemical, Z-Lyte FRET, 384-well, Hck-YEEI; Recombinant Hck-YEEI plus Nef, Z-Lyte FRET kinase assay; Tyrosine-protein kinase HCK (Homo sapiens), P08631; AID 463187, 2010; 220,000 tested, 0.68% active; inhibition, % at 20 µM;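 active = Hck-Nef kinase inhibition above about 50%, limit read from the data; inactive = inhibition below that limit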;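 also: 0% = DMSO with Hck plus Nef and 100% = Hck alone without Nef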
Target sequence (P08631 whole entry, looked up): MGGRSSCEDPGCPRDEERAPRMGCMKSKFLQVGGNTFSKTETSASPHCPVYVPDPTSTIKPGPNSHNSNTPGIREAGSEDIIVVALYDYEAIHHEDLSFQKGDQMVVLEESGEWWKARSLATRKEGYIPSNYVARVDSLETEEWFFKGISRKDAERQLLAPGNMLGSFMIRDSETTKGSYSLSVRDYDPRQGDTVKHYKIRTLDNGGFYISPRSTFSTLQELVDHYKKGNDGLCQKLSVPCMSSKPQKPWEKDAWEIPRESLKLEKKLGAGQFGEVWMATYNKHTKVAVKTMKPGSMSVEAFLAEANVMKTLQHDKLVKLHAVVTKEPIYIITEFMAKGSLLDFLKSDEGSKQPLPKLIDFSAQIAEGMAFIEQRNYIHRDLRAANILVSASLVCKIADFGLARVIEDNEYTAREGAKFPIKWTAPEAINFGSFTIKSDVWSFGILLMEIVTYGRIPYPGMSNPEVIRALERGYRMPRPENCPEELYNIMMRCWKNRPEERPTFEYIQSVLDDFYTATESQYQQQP
p97 ATPase inh: inhibitors of human p97 ATPase, primary screen, biochemical; recombinant p97 ATPase, Kinase-Glo ATP luminescence, 3 h; Transitional endoplasmic reticulum ATPase (Homo sapiens), P55072; inhibition, % at 8 µM; 220,000 tested, 0.42% active; AID 1481, 2009; in the data active = inhibition above about 15%;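 also: 0% = DMSO vehicle and 100% = wells lacking enzyme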
Hck Nef conf: retest of Hck:Nef kinase inhibitor hits, confirmation, biochemical, Z-Lyte FRET, 384-well, p-Tyr peptide counterscreen | shares compounds with Hck-Nef inh | Recombinant Hck-YEEI:Nef, Z-Lyte FRET kinase assay | calls only at 10 µM | 1,300 tested, 28% active | AID 463188, 2010;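 active = average inhibition of at least 50%, with Z-scores no higher than 3 in both the phospho-tyrosine peptide and fluorescence counterscreens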
* = called active by the depositor; i = inactive; . = no result given; + = active, no number.

SMILES	Runt-CBFb FRET	TbHK1 inh	Runt-SMMHC FRET	RanGTP-Imp inh	Hck-Nef inh	p97 ATPase inh	Hck Nef conf
COC1C(OC(=O)c2ccc(C)[nH]2)C(O)C(Oc2ccc3c(O)c(NC(=O)c4ccc(O)c(CC=C(C)C)c4)c(=O)oc3c2Cl)OC1(C)C (stereo not given)	-1	-6	-10	.	55*	5	i
O=C(CCC(=O)N1CC2C[C@@H](C1)Cn1c2cccc1=O)NCCc1ccccc1	.	.	.	4	.	.	.
CCCC[n+]1cc(=N)o[n-]1	.	.	.	4	.	.	.
O=C1NC(=O)C(=Cc2ccc(-c3ccccc3[N+](=O)[O-])o2)C(=O)N1	20	-30	27	0	76*	10	+
N#Cc1ccccc1NC(=O)CN1CC=C(c2ccccc2)CC1	-3	6	-1	2	55*	6	i
NC(=S)/N=C/c1c(O)[nH]c(=O)[nH]c1=O	4	2	3	4	63*	5	i
CCOP(=O)(OCC)c1cc(C)c(O)c(C(C)(C)C)c1	-3	3	-1	0	13	-1	.
